Results on one compound are retold here after ChEMBL document CHEMBL3526053, “Species-dependent uptake of glycylsarcosine but not oseltamivir in Pichia pastoris expressing the rat, mouse, and human intestinal peptide transporter PEPT1” (Drug Metab Dispos, 2012).

What all share (assay type): ADME
For data set [1], the target named is T1, Solute carrier family 15 member 1 (Rattus norvegicus, UniProt P51574).
T1 sequence (P51574 whole entry): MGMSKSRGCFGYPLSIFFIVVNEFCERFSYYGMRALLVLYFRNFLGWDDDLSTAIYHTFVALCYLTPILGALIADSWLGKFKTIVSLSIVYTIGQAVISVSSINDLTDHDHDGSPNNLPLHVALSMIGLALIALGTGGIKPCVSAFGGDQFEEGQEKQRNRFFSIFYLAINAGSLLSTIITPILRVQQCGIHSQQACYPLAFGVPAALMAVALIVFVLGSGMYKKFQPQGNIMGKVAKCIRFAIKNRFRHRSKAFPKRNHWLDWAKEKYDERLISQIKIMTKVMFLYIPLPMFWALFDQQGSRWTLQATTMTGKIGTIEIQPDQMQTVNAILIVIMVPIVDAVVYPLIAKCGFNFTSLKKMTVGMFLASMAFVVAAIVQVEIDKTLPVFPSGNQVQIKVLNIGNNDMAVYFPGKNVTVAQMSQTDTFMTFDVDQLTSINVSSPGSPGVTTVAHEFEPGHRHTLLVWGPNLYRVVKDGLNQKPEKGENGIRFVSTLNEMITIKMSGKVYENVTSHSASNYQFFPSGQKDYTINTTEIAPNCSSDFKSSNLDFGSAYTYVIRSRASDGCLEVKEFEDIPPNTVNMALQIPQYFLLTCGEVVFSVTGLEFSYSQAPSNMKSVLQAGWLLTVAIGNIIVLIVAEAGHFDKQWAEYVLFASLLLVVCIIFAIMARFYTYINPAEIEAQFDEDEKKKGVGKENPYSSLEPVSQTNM
In words: Drug uptake in Pichia pastoris GS115 expressing rat recombinant PEPT1 at 5 uM after 30s by dual-channel liquid scintillation counting analysis in presence of cefadroxil relative to control. To be noted: in vivo, 0.5 min. A digest of the protocol: (§1)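 [3H]GlySar 5.0 µM final, 30-s uptake at 24°C in 100 mM potassium phosphate pH 6.5, with or without a potential inhibitor at 10 mM. Cells are methanol-induced transformants. Values are vector-subtracted and expressed as percent of buffer control. Mean ± SE (n=3). ANOVA with Dunnett's test.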

A further data set addresses T2, PEPT1 (Mus musculus, UniProt Q9JIP7).
T2 sequence (Q9JIP7 whole entry): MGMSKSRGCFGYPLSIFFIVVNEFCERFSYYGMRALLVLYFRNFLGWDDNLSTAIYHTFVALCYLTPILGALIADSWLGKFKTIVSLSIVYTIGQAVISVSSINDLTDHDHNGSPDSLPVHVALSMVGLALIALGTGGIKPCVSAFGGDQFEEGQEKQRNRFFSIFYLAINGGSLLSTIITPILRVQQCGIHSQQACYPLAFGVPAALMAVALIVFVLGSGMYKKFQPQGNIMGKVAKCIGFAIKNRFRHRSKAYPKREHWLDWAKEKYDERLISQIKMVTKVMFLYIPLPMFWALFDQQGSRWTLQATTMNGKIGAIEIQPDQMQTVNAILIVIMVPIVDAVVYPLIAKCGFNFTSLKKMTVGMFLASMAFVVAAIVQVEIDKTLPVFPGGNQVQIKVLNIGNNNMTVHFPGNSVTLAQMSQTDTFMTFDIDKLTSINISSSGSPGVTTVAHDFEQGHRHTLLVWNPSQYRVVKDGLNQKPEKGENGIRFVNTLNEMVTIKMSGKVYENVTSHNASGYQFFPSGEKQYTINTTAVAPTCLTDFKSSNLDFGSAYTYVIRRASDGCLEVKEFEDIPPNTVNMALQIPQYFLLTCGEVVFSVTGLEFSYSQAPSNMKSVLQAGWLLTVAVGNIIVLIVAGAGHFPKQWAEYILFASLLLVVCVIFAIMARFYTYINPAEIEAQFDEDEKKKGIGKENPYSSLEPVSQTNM
In words: Drug uptake in Pichia pastoris GS115 expressing mouse recombinant PEPT1 at 5 uM after 30 mins by dual-channel liquid scintillation counting analysis relative to vector control. The note with it: read-out: FC. The method, boiled down: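 5.0 µM radiolabelled substrate ([3H]GlySar or [14C]oseltamivir) is incubated 30 min at 24°C with induced transformants in 100 mM potassium phosphate pH 6.5. Cell-associated radioactivity is counted by scintillation after standing 24 h and normalised to OD600. Results are compared with pPIC3.5K vector-alone cells. Mean ± SE (n=6).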

The target of data set [2] is T3, Solute carrier family 15 member 1 (Homo sapiens, UniProt P46059).
T3 sequence (P46059 whole entry): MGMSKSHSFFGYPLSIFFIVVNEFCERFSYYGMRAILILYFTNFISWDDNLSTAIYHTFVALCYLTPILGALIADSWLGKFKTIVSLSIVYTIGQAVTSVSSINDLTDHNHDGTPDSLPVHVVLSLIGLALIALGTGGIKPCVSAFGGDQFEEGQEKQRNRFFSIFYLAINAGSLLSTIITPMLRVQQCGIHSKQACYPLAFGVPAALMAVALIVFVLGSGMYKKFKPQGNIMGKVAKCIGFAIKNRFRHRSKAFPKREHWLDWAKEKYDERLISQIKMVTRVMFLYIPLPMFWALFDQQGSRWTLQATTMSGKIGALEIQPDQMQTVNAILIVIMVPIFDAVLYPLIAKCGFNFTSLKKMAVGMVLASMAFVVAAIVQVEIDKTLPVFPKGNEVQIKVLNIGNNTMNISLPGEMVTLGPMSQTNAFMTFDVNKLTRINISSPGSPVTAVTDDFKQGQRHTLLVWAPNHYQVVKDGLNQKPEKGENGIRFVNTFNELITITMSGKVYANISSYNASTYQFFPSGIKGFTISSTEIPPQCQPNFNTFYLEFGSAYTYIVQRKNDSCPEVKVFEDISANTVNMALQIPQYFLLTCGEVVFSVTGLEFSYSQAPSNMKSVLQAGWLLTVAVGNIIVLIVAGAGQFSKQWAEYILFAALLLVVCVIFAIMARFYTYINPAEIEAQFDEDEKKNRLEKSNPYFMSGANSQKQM
Briefly: Drug uptake in Pichia pastoris GS115 expressing human recombinant PEPT1 at 5 uM after 30s by dual-channel liquid scintillation counting analysis in presence of cephapirin relative to control. The note with it: 0.5 min. A digest of the protocol: as §1

Data set [3] addresses T3, Solute carrier family 15 member 1. In words: Drug uptake in Pichia pastoris GS115 expressing human recombinant PEPT1 at 5 uM after 30s by dual-channel liquid scintillation counting analysis in presence of L-histidine relative to control. To be noted: 0.5 min. The method, boiled down:
as §1

Data set [4] concerns the target T1, Solute carrier family 15 member 1. Briefly: Activity at rat recombinant PEPT1 expressed in Pichia pastoris GS115 assessed as non-saturable rate constant after 30s by dual-channel liquid scintillation counting analysis. A digest of the protocol: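 [3H]GlySar concentration series 0.005-10 mM, 30-s uptake at 24°C in 100 mM potassium phosphate pH 6.5. Cells come from His+Mut+ GS115 transformants induced 20-24 h in methanol medium. Uptake is normalised to OD600. Data are fitted to Michaelis-Menten plus a first-order nonsaturable term (Kd), weighting unity. Parameters are mean ± SE (n=9).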

For data set [5] the target is unchanged. Briefly: Drug uptake in Pichia pastoris GS115 expressing rat recombinant PEPT1 at 5 uM after 30s by dual-channel liquid scintillation counting analysis in presence of TEA relative to control. The note with it: 0.5 min. The method, boiled down:
as §1

For data set [6] the target is unchanged. Briefly: Drug uptake in Pichia pastoris GS115 expressing rat recombinant PEPT1 at 5 uM after 30s by dual-channel liquid scintillation counting analysis in presence of acyclovir relative to control. The note with it: in vivo, 0.5 min. A digest of the protocol: as §1

Regarding `[3H]C(C(=O)O)N(C)C(=O)CN` (configuration not stated), the Drug uptake in data set [1] is listed as 23.1%; in data set [2], 100%; in data set [3], 122%; in data set [5] it was 94.8%; in data set [6] it was 109%. The uptake ratio at 0.5 h, 5 µM at PEPT1 stood at 100. The Kd in data set [4] turned out to be 2.21 uL/OD/min.
